The results in this text go back to ChEMBL document CHEMBL3862016 (Bioorg Med Chem Lett, 2016).

The structures appear in SMILES notation. Activity calls are given as the source filed them. No cut-off for these calls is given here. A value given as a limit tells only on which side of the number the result lay.

The target in one test is Histone deacetylase 2 (Homo sapiens, UniProt Q92769). Description: Inhibition of HDAC2 (unknown origin) assessed as inhibition of fluorogenic peptide deacetylation.
Chain of Histone deacetylase 2 (Q92769 whole entry): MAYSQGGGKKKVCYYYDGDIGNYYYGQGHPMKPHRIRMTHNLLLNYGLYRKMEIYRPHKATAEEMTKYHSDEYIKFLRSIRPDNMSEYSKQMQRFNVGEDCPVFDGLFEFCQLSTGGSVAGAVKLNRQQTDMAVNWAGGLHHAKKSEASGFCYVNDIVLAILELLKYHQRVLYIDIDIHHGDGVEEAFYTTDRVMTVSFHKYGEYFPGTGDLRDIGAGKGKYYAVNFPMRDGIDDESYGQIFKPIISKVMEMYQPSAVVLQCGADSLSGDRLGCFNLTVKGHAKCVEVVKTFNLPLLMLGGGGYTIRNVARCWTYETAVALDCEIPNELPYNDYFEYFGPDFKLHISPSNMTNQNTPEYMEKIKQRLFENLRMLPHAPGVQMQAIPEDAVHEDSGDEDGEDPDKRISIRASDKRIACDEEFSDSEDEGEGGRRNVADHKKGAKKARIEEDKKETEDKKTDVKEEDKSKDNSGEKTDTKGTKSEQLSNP
Another test deals with Histone deacetylase 1 (Homo sapiens, UniProt Q13547). Kind of test: Inhibition of HDAC1 (unknown origin) assessed as inhibition of fluorogenic peptide deacetylation.
Chain of Histone deacetylase 1 (Q13547 whole entry): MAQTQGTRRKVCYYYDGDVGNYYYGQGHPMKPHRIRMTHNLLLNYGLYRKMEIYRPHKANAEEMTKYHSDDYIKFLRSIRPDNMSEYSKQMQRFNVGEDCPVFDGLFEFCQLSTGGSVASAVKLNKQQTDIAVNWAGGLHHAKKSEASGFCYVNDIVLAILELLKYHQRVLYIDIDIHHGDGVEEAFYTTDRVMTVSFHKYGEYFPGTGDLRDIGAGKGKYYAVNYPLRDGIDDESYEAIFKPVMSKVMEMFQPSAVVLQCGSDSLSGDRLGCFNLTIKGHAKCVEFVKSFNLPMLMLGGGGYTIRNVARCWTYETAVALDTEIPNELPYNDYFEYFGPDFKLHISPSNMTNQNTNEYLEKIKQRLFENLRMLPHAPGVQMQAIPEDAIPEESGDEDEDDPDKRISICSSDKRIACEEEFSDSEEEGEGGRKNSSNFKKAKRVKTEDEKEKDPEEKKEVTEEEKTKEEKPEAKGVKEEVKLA
For test [1], the target named is T1, Protein deacetylase HDAC6 (Homo sapiens, UniProt Q9UBN7).
T1 sequence (Q9UBN7 whole entry): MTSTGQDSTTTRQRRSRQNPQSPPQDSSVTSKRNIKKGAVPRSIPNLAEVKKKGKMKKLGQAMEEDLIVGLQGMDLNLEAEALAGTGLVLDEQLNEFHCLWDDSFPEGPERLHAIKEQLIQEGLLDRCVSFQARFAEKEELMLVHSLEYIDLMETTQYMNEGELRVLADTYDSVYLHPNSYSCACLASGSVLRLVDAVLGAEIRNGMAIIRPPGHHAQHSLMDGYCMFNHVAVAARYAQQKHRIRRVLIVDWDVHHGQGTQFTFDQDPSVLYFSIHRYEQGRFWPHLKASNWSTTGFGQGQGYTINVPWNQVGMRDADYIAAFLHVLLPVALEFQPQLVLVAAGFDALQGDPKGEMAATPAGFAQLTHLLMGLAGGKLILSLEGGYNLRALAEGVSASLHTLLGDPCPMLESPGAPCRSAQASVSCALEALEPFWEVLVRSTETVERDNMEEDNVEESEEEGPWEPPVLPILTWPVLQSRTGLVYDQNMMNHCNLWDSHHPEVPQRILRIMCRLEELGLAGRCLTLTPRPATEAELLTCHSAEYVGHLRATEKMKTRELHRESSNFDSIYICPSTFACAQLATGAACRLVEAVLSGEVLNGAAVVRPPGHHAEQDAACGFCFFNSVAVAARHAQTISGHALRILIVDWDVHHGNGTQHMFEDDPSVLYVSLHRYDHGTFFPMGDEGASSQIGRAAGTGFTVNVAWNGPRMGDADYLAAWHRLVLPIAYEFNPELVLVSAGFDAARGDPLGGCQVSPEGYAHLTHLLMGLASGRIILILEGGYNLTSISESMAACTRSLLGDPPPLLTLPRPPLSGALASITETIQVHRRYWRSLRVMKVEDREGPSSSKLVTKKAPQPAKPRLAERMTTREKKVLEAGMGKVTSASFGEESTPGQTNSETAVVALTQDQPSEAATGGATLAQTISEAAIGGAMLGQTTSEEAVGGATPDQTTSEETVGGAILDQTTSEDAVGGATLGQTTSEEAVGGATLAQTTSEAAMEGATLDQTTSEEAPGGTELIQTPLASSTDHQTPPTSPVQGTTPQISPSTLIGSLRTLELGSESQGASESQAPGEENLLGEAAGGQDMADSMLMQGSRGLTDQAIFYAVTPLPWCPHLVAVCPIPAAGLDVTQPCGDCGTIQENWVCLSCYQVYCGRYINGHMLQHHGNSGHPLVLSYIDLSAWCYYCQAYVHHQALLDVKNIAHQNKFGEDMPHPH
Description: Inhibition of HDAC6 (unknown origin) assessed as inhibition of fluorogenic peptide deacetylation.

The next test addresses Histone deacetylase 3 (Homo sapiens, UniProt O15379). Kind of test: Inhibition of HDAC3 (unknown origin) assessed as inhibition of fluorogenic peptide deacetylation.
A further test deals with T2, Androgen receptor (Homo sapiens, UniProt P10275).
T2 sequence (P10275 whole entry): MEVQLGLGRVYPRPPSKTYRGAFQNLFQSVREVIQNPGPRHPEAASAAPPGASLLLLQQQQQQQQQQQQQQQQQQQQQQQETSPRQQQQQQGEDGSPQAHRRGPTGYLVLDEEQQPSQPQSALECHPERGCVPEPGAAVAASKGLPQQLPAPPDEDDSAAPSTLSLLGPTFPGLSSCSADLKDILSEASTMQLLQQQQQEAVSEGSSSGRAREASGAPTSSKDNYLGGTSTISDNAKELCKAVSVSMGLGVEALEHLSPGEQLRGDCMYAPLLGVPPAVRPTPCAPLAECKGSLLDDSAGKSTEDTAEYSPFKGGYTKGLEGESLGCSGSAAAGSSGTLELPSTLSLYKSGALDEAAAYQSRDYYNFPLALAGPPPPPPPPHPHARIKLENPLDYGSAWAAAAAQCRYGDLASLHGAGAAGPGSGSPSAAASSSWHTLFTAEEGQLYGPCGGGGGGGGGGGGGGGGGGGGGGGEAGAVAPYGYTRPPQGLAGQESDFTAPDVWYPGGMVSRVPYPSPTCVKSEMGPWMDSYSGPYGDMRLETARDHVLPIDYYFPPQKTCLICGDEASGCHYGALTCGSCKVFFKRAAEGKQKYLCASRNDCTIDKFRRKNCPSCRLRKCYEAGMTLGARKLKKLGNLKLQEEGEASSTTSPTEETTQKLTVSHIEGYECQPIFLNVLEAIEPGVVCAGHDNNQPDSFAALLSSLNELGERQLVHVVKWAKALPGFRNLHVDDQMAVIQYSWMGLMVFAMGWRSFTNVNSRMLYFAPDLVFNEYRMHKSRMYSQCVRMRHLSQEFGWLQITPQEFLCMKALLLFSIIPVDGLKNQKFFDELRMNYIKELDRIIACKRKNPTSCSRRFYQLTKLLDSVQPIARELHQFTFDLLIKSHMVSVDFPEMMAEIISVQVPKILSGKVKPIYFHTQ
Description: Displacement of [3H]mibolerone from androgen receptor (unknown origin) in membranes after 24 hrs by HAP adsorption assay.

Test [2] addresses T3, Androgen receptor (Homo sapiens) (UniProt P10275).
T3 sequence (whole entry): T2 sequence (P10275 whole entry)
Kind of test: Antagonist activity at AR in human LNCAP cells assessed as suppression of DHT-induced AR protein level measured after 24 hrs relative to control. Type of test: cell-based. A digest of the protocol:
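LNCaP cells were stimulated with 10 nM DHT and co-treated with test agent for 24 h. Whole-cell extracts were resolved on an acrylamide gel and immunoblotted for AR and acetylated tubulin, with actin as the loading control. AR protein level was normalized to actin and compared with vehicle-treated cells.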

Chain of Histone deacetylase 3 (O15379 whole entry): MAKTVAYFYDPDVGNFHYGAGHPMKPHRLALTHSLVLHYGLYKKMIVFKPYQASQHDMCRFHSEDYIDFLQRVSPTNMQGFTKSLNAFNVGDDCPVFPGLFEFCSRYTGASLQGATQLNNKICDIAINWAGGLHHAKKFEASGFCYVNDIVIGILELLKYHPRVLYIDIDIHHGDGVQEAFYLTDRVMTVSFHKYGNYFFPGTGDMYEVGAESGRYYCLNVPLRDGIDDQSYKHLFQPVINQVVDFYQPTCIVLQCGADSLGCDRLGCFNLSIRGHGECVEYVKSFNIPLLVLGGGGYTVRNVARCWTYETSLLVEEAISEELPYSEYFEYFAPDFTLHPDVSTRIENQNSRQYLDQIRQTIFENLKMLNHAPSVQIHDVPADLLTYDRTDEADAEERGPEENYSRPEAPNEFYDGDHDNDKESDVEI

One may read the IC50 as the point on the concentration scale where inhibition reaches its midpoint. With `CC1(C)C(=O)N(c2ccc(C#N)c(C(F)(F)F)c2)C(=S)N1c1ccc(C(=O)Nc2ccccc2N)c(F)c1`, the IC50 on Histone deacetylase 2 worked out at 14.1 µM; on Histone deacetylase 1, 6.19 µM; in test [1] it was 47.3 µM; on Histone deacetylase 3, 5.4 µM; at Androgen receptor, 0.33 µM.

Turning to `CC1(C)C(=O)N(c2ccc(C#N)c(C(F)(F)F)c2)C(=S)N1c1ccc(C(=O)NCCCCCCc2ccc(C(=O)C(F)(F)F)s2)c(F)c1`, the IC50 is above 10 µM on Histone deacetylase 2; above 10 µM at Histone deacetylase 1; above 10 µM in test [1]; above 10 µM at Histone deacetylase 3; 0.068 µM on Androgen receptor.

Turning to `CC1(C)C(=O)N(c2ccc(C#N)c(C(F)(F)F)c2)C(=S)N1c1ccc(C(=O)NCCCCCCC(=O)Nc2ccccc2N)c(F)c1`, the IC50 is 3.37 µM at Histone deacetylase 2; above 10 µM at Histone deacetylase 1; above 10 µM in test [1]; 0.28 µM on Histone deacetylase 3; below 0.03 µM at Androgen receptor.

For the molecule `CN1CCc2c(c3ccccc3n2Cc2ccc(C(=O)NO)cc2)C1`, in test [2], the inhibition result is “Active”.

Take `CC1(C)C(=O)N(c2ccc(C#N)c(C(F)(F)F)c2)C(=S)N1c1ccc(C(=O)NCCCNS(N)(=O)=O)c(F)c1`: the IC50 at Histone deacetylase 2 was above 100 µM; at Histone deacetylase 1, above 100 µM; in test [1] it was above 100 µM; at Histone deacetylase 3, above 100 µM; at Androgen receptor, 0.35 µM.

Take `CC1(C)C(=O)N(c2ccc(C#N)c(C(F)(F)F)c2)C(=S)N1c1ccc(C(=O)NCCOCCC(=O)NO)c(F)c1`: the IC50 amounted to 86.5 µM on Histone deacetylase 2; 58.1 µM on Histone deacetylase 1; 0.495 µM in test [1]; 49.2 µM on Histone deacetylase 3; 0.078 µM on Androgen receptor.

Turning to `CC1(C)C(=O)N(c2ccc(C#N)c(C(F)(F)F)c2)C(=S)N1c1ccc(/C=C/C(=O)Nc2ccccc2N)c(F)c1`, the IC50 on Histone deacetylase 2 is above 100 µM; on Histone deacetylase 1, above 100 µM; in test [1], 60 µM; at Histone deacetylase 3, 20.2 µM; on Androgen receptor, 0.23 µM.

On to `CC1(C)C(=O)N(c2ccc(C#N)c(C(F)(F)F)c2)C(=S)N1c1ccc(Cn2ccc3cc(/C=C/C(=O)NO)ccc32)c(F)c1`, for which the IC50 on Histone deacetylase 2 is above 100 µM; at Histone deacetylase 1, above 100 µM; in test [1], 2.03 µM; at Histone deacetylase 3, above 100 µM; on Androgen receptor, below 0.03 µM.

For the molecule `CC1(C)C(=O)N(c2ccc(C#N)c(C(F)(F)F)c2)C(=S)N1c1ccc(C(=O)NCCCCCCn2cccc(O)c2=O)c(F)c1`, the IC50 is above 100 µM on Histone deacetylase 2; above 100 µM at Histone deacetylase 1; above 100 µM in test [1]; above 100 µM on Histone deacetylase 3; 0.25 µM on Androgen receptor.

With `CC1(C)C(=O)N(c2ccc(C#N)c(C(F)(F)F)c2)C(=S)N1c1ccc(C(=O)OCCCCCC(=O)NO)c(F)c1`, the IC50 on Histone deacetylase 2 amounted to 1.1 µM; at Histone deacetylase 1, 3.15 µM; in test [1], 0.002 µM; at Histone deacetylase 3, 2 µM; at Androgen receptor it was 0.043 µM.

As to `CC1(C)C(=O)N(c2ccc(C#N)c(C(F)(F)F)c2)C(=S)N1c1ccc(C(=O)NCCCn2cccc(O)c2=O)c(F)c1`, the IC50 was above 100 µM on Histone deacetylase 2; above 100 µM at Histone deacetylase 1; 14 µM in test [1]; above 100 µM on Histone deacetylase 3; 0.56 µM on Androgen receptor.

Turning to `CC1(C)C(=O)N(c2ccc(C#N)c(C(F)(F)F)c2)C(=S)N1c1ccc(C(=O)NCCCCCCNS(N)(=O)=O)c(F)c1`, the IC50 on Histone deacetylase 2 was above 100 µM; at Histone deacetylase 1, above 100 µM; in test [1], 1.12 µM; at Histone deacetylase 3, above 100 µM; at Androgen receptor, 0.11 µM.

Turning to `CC1(C)C(=O)N(c2ccc(C#N)c(C(F)(F)F)c2)C(=S)N1c1ccc(C(=O)NCCCCCCn2cccc(O)c2=S)c(F)c1`, the IC50 on Histone deacetylase 2 is 3.33 µM; at Histone deacetylase 1, above 10 µM; in test [1], above 10 µM; on Histone deacetylase 3, above 10 µM; at Androgen receptor, below 0.03 µM.
